Values joined by “and” are separate entries in the source; they are usually repeats but may differ in a detail not shown here. Equal values may be shown once.
Columns and labels:
[1] = tested on: Mus musculus; assay: Anticancer activity against P388 leukemia in CD2F1 male mice by 60 mg/kg/day.; format: functional
In short: (§1)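 CD2F1 male mice, 19–22 g, in groups of six, inoculated ip with 10⁶ P388 cells on day 0. Dosed ip once daily for 9 days from day 1, in saline, or for linear polyethers in aqueous 2% Tween 80. Deaths and survivors were recorded to 30 days, some to 60. T/C is mean survival, treated vs tumour-bearing control. %ILS = [(T−C)/C]×100. Average day-5 weight change was taken as toxicity.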

[2] = tested on: Mus musculus; assay: Anticancer activity against P388 leukemia in CD2F1 male mice expressed as Average % weight change on day 5 as a measure of toxicity was reported at a dose of 60 mg/kg/day.; format: functional; in short: as §1
[3] = tested on: Mus musculus; assay: Compound was evaluated for the anticancer activity against P388 leukemia in CD2F1 male mice at a dose of 60 mg/kg/after 30 days; 0/6; format: functional; in short: as §1
[4] = tested on: Mus musculus; assay: Compound was evaluated for the anticancer activity against P388 leukemia in CD2F1 male mice at a dose of 20 mg/kg/after 30 days; 0/6; format: functional
[5] = tested on: Mus musculus; assay: Anticancer activity against P388 leukemia in CD2F1 male mice expressed as Average % weight change on day 5 as a measure of toxicity was reported at a dose of 20 mg/kg/day.; format: functional; in short: as §1
[6] = tested on: Mus musculus; assay: Percentage increase in life span when the compound was administered intraperitoneally at dose of 20 mg/Kg in P388 leukemia in CDF1 mice was determined; format: functional; conditions: P388, ip; in short: as §1
[7] = partition coefficient with the use of 1-octanol / water solvent system; format: physicochemical
In short: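 4 mL of 10 mM aqueous compound was stirred vigorously with 2 mL 1-octanol for 5 min at 25 °C. The aqueous layer was analysed by ³¹P NMR, and signal intensity (peak height × width at half-height) gave concentrations in each phase. P = [octanol]/[water].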

[8] = tested on: Mus musculus; assay: Percentage increase in life span when the compound was administered intraperitoneally at dose of 60 mg/Kg in P388 leukemia in CDF1 mice was determined; format: functional; conditions: P388, ip; in short: as §1

SMILES: CCOCCOCCOP(=O)(N1CC1(C)C)N1CC1(C)C (stereo unspecified)
- T/C [1]: 188% and 88%
- Weight change [2]: 5.5%
- Survivors [3]: 0
- Survivors [4]: 0
- Weight change [5]: 1.5%
- ILS at 20 mg/kg [6]: 28%
- Partition coefficient [7]: 1.65
- ILS at 60 mg/kg [8]: 88%

SMILES: CCOCCOCCOP(=O)(N1CC1)N1CC1
- T/C [1]: 231% and 131%
- Weight change [2]: 4.5%
- Survivors [3]: 0
- Survivors [4]: 0
- Weight change [5]: 2.8%
- ILS at 20 mg/kg [6]: 40%
- Partition coefficient [7]: 1.25
- ILS at 60 mg/kg [8]: 131%

SMILES: CCOCCOCCOP(=S)(N1CC1)N1CC1
- T/C [1]: 177% and 77%
- Weight change [2]: 1.4%
- Survivors [3]: 0
- Survivors [4]: 0
- Weight change [5]: 2.6%
- ILS at 20 mg/kg [6]: 24%
- Partition coefficient [7]: 2.4
- ILS at 60 mg/kg [8]: 77%

SMILES: CCOCCOCCOP(=S)(N1CC1(C)C)N1CC1(C)C (stereo unspecified)
- Weight change [2]: 1.4%
- Survivors [3]: 0
- Survivors [4]: 0
- Weight change [5]: 1.6%
- ILS at 20 mg/kg [6]: 19%
- Partition coefficient [7]: 2.95
- ILS at 60 mg/kg [8]: 42%

SMILES: O=P(N1CCOCCOCCOCCOCCOCC1)(N1CC1)N1CC1
- T/C [1]: 188% and 88%
- Weight change [2]: 0.5%
- Survivors [3]: 0
- Survivors [4]: 0
- Weight change [5]: 7.6%
- ILS at 20 mg/kg [6]: 47%
- Partition coefficient [7]: 0.044
- ILS at 60 mg/kg [8]: 88%

SMILES: S=P(N1CCOCCOCCOCCOCCOCC1)(N1CC1)N1CC1
- Weight change [2]: 12.3%
- Survivors [3]: 0
- Survivors [4]: 0
- Weight change [5]: 10.6%
- ILS at 20 mg/kg [6]: 2%
- Partition coefficient [7]: 5.6
- ILS at 60 mg/kg [8]: 20%

Source: ChEMBL document CHEMBL1123312, “In the search for new anticancer drugs. 17. Linear and cyclic polyether analogues of N,N:N',N':N'',N''-tri-1,2-ethanediylphosphoric triamide and N,N:N',N':N'',N''-tri-1,2-ethanediylphosphorothioic triamide” (J Med Chem, 1986)
